Published values of several laboratories.
Protocols differ between the studies behind these lines.
Target: Dual serine/threonine and tyrosine protein kinase (DSTYK, Homo sapiens, UniProt Q6XUX3)
Sequence (Q6XUX3 1-929, as in one of the studies): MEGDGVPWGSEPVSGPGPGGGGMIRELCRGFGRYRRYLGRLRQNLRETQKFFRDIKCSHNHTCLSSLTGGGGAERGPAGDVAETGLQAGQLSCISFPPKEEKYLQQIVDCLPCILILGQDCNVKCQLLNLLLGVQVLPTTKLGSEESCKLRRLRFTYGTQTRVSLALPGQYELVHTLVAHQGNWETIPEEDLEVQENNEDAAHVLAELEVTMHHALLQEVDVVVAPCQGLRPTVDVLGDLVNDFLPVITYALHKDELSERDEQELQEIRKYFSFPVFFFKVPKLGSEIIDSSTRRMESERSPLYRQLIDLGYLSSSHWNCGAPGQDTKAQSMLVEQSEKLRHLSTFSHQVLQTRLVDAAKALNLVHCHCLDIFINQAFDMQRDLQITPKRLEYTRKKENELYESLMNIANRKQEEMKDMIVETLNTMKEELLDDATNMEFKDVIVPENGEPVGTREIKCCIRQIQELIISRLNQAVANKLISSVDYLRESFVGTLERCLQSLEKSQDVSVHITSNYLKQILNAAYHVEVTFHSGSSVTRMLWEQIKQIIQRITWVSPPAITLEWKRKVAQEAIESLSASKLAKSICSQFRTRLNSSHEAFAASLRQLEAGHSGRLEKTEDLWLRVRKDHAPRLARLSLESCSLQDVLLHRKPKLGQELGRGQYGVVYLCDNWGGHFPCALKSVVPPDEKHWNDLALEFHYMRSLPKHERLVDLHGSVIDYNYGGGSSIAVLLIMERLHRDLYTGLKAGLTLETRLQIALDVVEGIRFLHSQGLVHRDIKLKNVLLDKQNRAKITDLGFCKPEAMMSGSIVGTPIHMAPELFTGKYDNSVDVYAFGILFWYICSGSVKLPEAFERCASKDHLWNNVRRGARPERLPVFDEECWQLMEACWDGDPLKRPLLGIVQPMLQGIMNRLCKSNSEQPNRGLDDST

O=C1Nc2ccc(Cl)cc2C1=Cc1cc(Cl)c(O)c(Cl)c1  remaining signal (cell-free assay; 0.5 µM): 89.6%
CC(C)(O)[C@H]1CC[C@H](Nc2ccc3ncc(-c4cccc(C(F)(F)F)c4)n3n2)CC1  remaining activity (enzyme activity, inhibitor; 1 µM): 97.1%
Cc1ccc(Nc2nccc(N(C)c3ccc4c(C)n(C)nc4c3)n2)cc1S(N)(=O)=O  remaining activity (enzyme activity, inhibitor; 0.5 µM): 94.3%
Cc1cnn2ncc(-c3ccnc(N(C)C)n3)c2c1  remaining binding (binding; 1 µM): 97%
CCCOc1ccc([C@H]2[C@H](C(=O)O)[C@@H](c3ccc4c(c3)OCO4)CN2CC(=O)Nc2c(CC)cccc2CC)cc1  remaining binding (cell-free assay, competition with immobilised ligand; 1 µM): 73%
CC(C)(C)c1nc(-c2cccc(NS(=O)(=O)c3c(F)cccc3F)c2F)c(-c2ccnc(N)n2)s1  remaining activity (enzyme activity, inhibitor, radiometric; 1 µM): 82%
O=C(Nc1cnn(-c2csc(C(=O)NC3COC3)c2)c1)Nc1ccccc1Cl  remaining activity (enzyme activity, inhibitor; 5 µM): 102%
CC1=C(C#N)[C@@H](c2ccc3[nH]nc(C)c3c2)C(C#N)=C(c2ccc(Cl)cc2)N1  remaining binding (cell-free assay, competition with immobilised ligand; 1 µM): 100%
Cc1sc(C(=O)NC2COC2)cc1-n1cc(NC(=O)Nc2c(F)cccc2Cl)cn1  remaining activity (enzyme activity, inhibitor; 10 µM): 96.6%
Cc1cc(-n2nc(Cc3cc(F)cc(C(F)(F)F)c3)nc2C)ccc1C(N)=O  remaining binding (cell-free assay, competition with immobilised ligand; 1 µM): 97%
Cc1ccc(C(=O)Nc2ccc(CN3CCN(C)CC3)c(C(F)(F)F)c2)cc1C#Cc1cnc2cccnn12  remaining activity (enzyme activity, inhibitor; 23.5 nM): 95%
CSc1cccnc1N1CCN(Cc2nc3ccccc3[nH]2)CC1  remaining binding (cell-free assay, competition with immobilised ligand; 1 µM): 76%
Nc1ncnc2occ(-c3ccc(NC(=O)Nc4cc(C(F)(F)F)ccc4F)cc3)c12  remaining signal (cell-free assay, inhibitor; 20 µM): 2.8%
CC(C)(C)c1nc2c(s1)c1nc(N)ncc1c1ccc(NS(=O)(=O)c3c(F)cccc3F)c(F)c12  remaining activity (enzyme activity, inhibitor, radiometric; 1 µM): 83%
N#CCCc1ccc2c(c1)-c1[nH]c3ccc([N+](=O)[O-])cc3c1CC(=O)N2  remaining signal (cell-free assay; 0.5 µM): 67.1%
